Laboratory results as given in ChEMBL document CHEMBL1127424, “7-azetidinylquinolones as antibacterial agents. 2. Synthesis and biological activity of 7-(2,3-disubstituted-1-azetidinyl)-4-oxoquinoline- and -1,8-naphthyridine-3-carboxylic acids. Properties and structure-activity relationships of quinolones with an azetidine moiety” (J Med Chem, 1994).
In brackets after ≈: the same amount, converted by molar mass. Several values for one entry are separate records, joined by “and”; a condition that tells them apart may be missing. Identical values can stand only once.

Key:
[1] = Dissociation constant (pKa); format: physicochemical; settings: read-out: pKa2
Summary of the method: (§1)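 Spectrophotometric titration at 20 ± 1 °C, 0.1 M ionic strength, pH varied with H2SO4 or NaOH made up in the compound stock. Absorbance followed at compound-specific wavelengths chosen from 200–400 nm scans. pKa1 and pKa2 taken as the inflection points of the two-step absorbance vs pH curve.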

[2] = Measured ionization constant (pKa); format: physicochemical; settings: read-out: pKa1; summary of the method: as §1
[3] = HPLC capacity factor (k'); format: ADME
Summary of the method: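 Ion-pair reversed-phase HPLC on ODS-2 (10 μm) at 45 °C. Mobile phase: 10 mM sodium heptanesulfonate plus 50 mM KH2PO4 (pH 3.5)–methanol 45:55, 1 mL/min. Samples at 100 μg/mL in DMF, injected in duplicate, UV 280 nm. k' = (tR − t0)/t0.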

Proteus vulgaris = assay: In vitro minimum inhibitory concentration for Proteus vulgaris ATCC 8427; format: functional
Summary of the method: (§2)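 Serial 2-fold agar dilution in Mueller Hinton medium, run alongside a reference quinolone. Inoculum adjusted to 10⁸ cfu/mL; compound range 0.007–16 μg/mL.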

Bacillus cereus = assay: In vitro minimum inhibitory concentration for Bacillus cereus ATCC 11778; format: functional; summary of the method: as §2
Mus musculus [4] = assay: Evaluation of efficacy on systemic infections Pseudomonas aeruginosa HS-116, after oral administration in mice; format: functional
Summary of the method: (§3)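 Single oral dose given immediately after infection, one of four doses per group, chosen from in vitro activity. Survival scored after one week. ED50 (total mg/kg protecting 50%) interpolated from survival rates.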

Staphylococcus aureus = assay: In vitro minimum inhibitory concentration for Staphylococcus aureus ATCC 25178; format: functional; summary of the method: as §2
Mus musculus [5] = assay: Evaluation of efficacy on systemic infections Staphylococcus aureus HS-93, after oral administration in mice; format: functional; summary of the method: as §3
Bacillus subtilis = assay: In vitro minimum inhibitory concentration for Bacillus subtilis ATCC 6633; format: functional; summary of the method: as §2
Enterococcus faecalis = assay: In vitro minimum inhibitory concentration for Streptococcus faecalis ATCC 10541; format: functional; summary of the method: as §2
[6] = Solubility (buffer pH 7.4); format: physicochemical; settings: read-out: S
Summary of the method: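 Excess solid shaken in 0.05 M phosphate buffer pH 7.4 for 24 h at 25 °C. Suspension filtered through 0.22 μm, discarding the first portion. Filtrate diluted in 0.1 N HCl or 0.1 N NaOH and read by UV at the compound's absorbance maximum.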

[7] = system: Staphylococcus epidermidis; assay: In vitro minimum inhibitory concentration for Staphylococcus epidermidis ATCC 155-1; format: functional; summary of the method: as §2
Mus musculus [8] = assay: Evaluation of efficacy on systemic infections Escherichia coli HM-42, after oral administration in mice; format: functional; summary of the method: as §3
Klebsiella pneumoniae = assay: In vitro minimum inhibitory concentration to inhibit Klebsiella pneumoniae ATCC 10031; format: functional; summary of the method: as §2
Pseudomonas aeruginosa = assay: In vitro minimum inhibitory concentration for Pseudomonas aeruginosa ATCC 10145; format: functional; summary of the method: as §2
[9] = AUC (0-4 hr) ug/ml/h; format: ADME, cell-free; set-up: time < 4 hr; concentration or dose not given beside the values; settings: plasma
Summary of the method: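 Mice dosed once orally at 50 mg/kg; blood taken from groups of six mice at 0.5, 1, 2 and 4 h. Serum drug assayed by disk agar diffusion bioassay (Bacillus subtilis ATCC 6633 on Seed Agar, 37 °C, 18 h), giving total activity.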

Morganella morganii = assay: In vitro minimum inhibitory concentration for Morganella morganii ATCC 8019; format: functional; summary of the method: as §2
Escherichia coli = assay: In vitro minimum inhibitory concentration for Escherichia coli ATCC 10799; format: functional; summary of the method: as §2
Enterobacter cloacae = assay: In vitro minimum inhibitory concentration for Enterobacter cloacae ATCC 23355; format: functional

SMILES | pKa [1] | pKa [2] | Log k' [3] | MIC (Proteus vulgaris) | MIC (Bacillus cereus) | MIC (Staphylococcus aureus) | MIC (Bacillus subtilis) | MIC (Enterococcus faecalis) | solubility [6] | MIC [7] | MIC (Klebsiella pneumoniae) | MIC (Pseudomonas aeruginosa) | AUC [9] | MIC (Morganella morganii) | MIC (Escherichia coli) | MIC (Enterobacter cloacae) | ED50 (Mus musculus [4]) | ED50 (Mus musculus [5]) | ED50 (Mus musculus [8])
CCNC1CN(c2c(F)cc3c(=O)c(C(=O)O)cn(C4CC4)c3c2F)C1 | 8.57 | 6.2 | 0.0996 | – | – | – | – | – | – | – | – | – | – | – | – | – | – | – | –
C[C@H]1[C@H](N)CN1c1c(F)cc2c(=O)c(C(=O)O)cn(-c3ccc(F)cc3F)c2c1Cl | – | – | 0.3553 | 0.25 mg/L (≈ 0.571 µM) | 0.03 mg/L (≈ 0.0685 µM) | 0.12 mg/L (≈ 0.274 µM) | 0.03 mg/L (≈ 0.0685 µM) | 0.25 mg/L (≈ 0.571 µM) | 0.0165 mg/mL (≈ 37.7 µM) | 0.06 mg/L (≈ 0.137 µM) | 0.12 mg/L (≈ 0.274 µM) | 0.5 mg/L (≈ 1.14 µM) | 32.3 µg·h/mL | 0.25 mg/L (≈ 0.571 µM) | 0.06 mg/L (≈ 0.137 µM) | 0.12 mg/L (≈ 0.274 µM) | 86.9 mg/kg | 4.3 mg/kg | 3.6 mg/kg
C[C@H]1[C@@H](N)CN1c1c(F)cc2c(=O)c(C(=O)O)cn(C3CC3)c2c1F | – | – | 0.0813 | 0.25 mg/L (≈ 0.716 µM) | 0.12 mg/L (≈ 0.344 µM) | 0.012 mg/L (≈ 0.0344 µM) | 0.06 mg/L (≈ 0.172 µM) | 1 mg/L (≈ 2.86 µM) | 0.0236 mg/mL (≈ 67.6 µM) | 0.12 mg/L (≈ 0.344 µM) | 0.12 mg/L (≈ 0.344 µM) | 1 mg/L (≈ 2.86 µM) | 9 µg·h/mL | 0.012 mg/L (≈ 0.0344 µM) | 0.12 mg/L (≈ 0.344 µM) | 0.06 mg/L (≈ 0.172 µM) | 123 mg/kg | 18.6 mg/kg | 6.2 mg/kg
C[C@@H]1[C@@H](CN)CN1c1c(F)cc2c(=O)c(C(=O)O)cn(C3CC3)c2c1F | – | – | -0.0397 | 0.25 mg/L (≈ 0.688 µM) | 0.25 mg/L (≈ 0.688 µM) | 0.12 mg/L (≈ 0.33 µM) | 0.06 mg/L (≈ 0.165 µM) | 0.25 mg/L (≈ 0.688 µM) | – | 0.12 mg/L (≈ 0.33 µM) | 0.12 mg/L (≈ 0.33 µM) | 0.5 mg/L (≈ 1.38 µM) | 2.3 µg·h/mL | 0.25 mg/L (≈ 0.688 µM) | 0.06 mg/L (≈ 0.165 µM) | 0.06 mg/L (≈ 0.165 µM) | 70 mg/kg | 20 mg/kg | 31 mg/kg
CC1(N)CN(c2c(F)cc3c(=O)c(C(=O)O)cn(C4CC4)c3c2F)C1 | 8.33 | 6.23 | -0.0177 and 0.0094 | – | – | – | – | – | – | – | – | – | – | – | – | – | – | – | –
C[C@H]1[C@H](N)CN1c1cc2c(cc1F)c(=O)c(C(=O)O)cn2-c1ccc(F)cc1F [CETEFLOXACIN] | – | – | 0.1875 | 0.5 mg/L (≈ 1.24 µM) | 0.25 mg/L (≈ 0.62 µM) | 0.12 mg/L (≈ 0.298 µM) | 0.03 mg/L (≈ 0.0744 µM) | 1 mg/L (≈ 2.48 µM) | 0.031 mg/mL (≈ 76.9 µM) | 0.12 mg/L (≈ 0.298 µM) | 0.015 mg/L (≈ 0.0372 µM) | 2 mg/L (≈ 4.96 µM) | 30.2 µg·h/mL | 0.25 mg/L (≈ 0.62 µM) | 0.12 mg/L (≈ 0.298 µM) | 0.12 mg/L (≈ 0.298 µM) | 77.9 mg/kg | 8.1 mg/kg | 6 mg/kg

Continued, in another order:

pKa [1] | pKa [2] | Log k' [3] | MIC (Proteus vulgaris) | MIC (Bacillus cereus) | MIC (Staphylococcus aureus) | MIC (Bacillus subtilis) | MIC (Enterococcus faecalis) | solubility [6] | MIC [7] | MIC (Klebsiella pneumoniae) | MIC (Pseudomonas aeruginosa) | AUC [9] | MIC (Morganella morganii) | MIC (Escherichia coli) | MIC (Enterobacter cloacae) | SMILES | ED50 (Mus musculus [4]) | ED50 (Mus musculus [5]) | ED50 (Mus musculus [8])
– | – | 0.2644 | 0.5 mg/L (≈ 1.19 µM) | 0.12 mg/L (≈ 0.285 µM) | 0.12 mg/L (≈ 0.285 µM) | 0.06 mg/L (≈ 0.142 µM) | 1 mg/L (≈ 2.37 µM) | 0.0234 mg/mL (≈ 55.5 µM) | 0.12 mg/L (≈ 0.285 µM) | 0.06 mg/L (≈ 0.142 µM) | 1 mg/L (≈ 2.37 µM) | 22.3 µg·h/mL | 0.25 mg/L (≈ 0.593 µM) | 0.12 mg/L (≈ 0.285 µM) | 0.06 mg/L (≈ 0.142 µM) | C[C@H]1[C@H](N)CN1c1c(F)cc2c(=O)c(C(=O)O)cn(-c3ccc(F)cc3F)c2c1F | 61 mg/kg | 10 mg/kg | 2.3 mg/kg
– | 6.65 | 0.0828 | 0.06 mg/L (≈ 0.165 µM) | 0.015 mg/L (≈ 0.0412 µM) | 0.015 mg/L (≈ 0.0412 µM) | 0.015 mg/L (≈ 0.0412 µM) | 0.06 mg/L (≈ 0.165 µM) | 0.0377 mg/mL (≈ 103 µM) | 0.015 mg/L (≈ 0.0412 µM) | 0.015 mg/L (≈ 0.0412 µM) | 0.25 mg/L (≈ 0.686 µM) | 12.3 µg·h/mL | 0.015 mg/L (≈ 0.0412 µM) | 0.03 mg/L (≈ 0.0823 µM) | 0.015 mg/L (≈ 0.0412 µM) | C[C@H]1[C@H](N)CN1c1c(F)c(N)c2c(=O)c(C(=O)O)cn(C3CC3)c2c1F | 102 mg/kg | 8.7 mg/kg | 4.2 mg/kg
– | – | -0.0042 | 1 mg/L (≈ 2.68 µM) | 1 mg/L (≈ 2.68 µM) | 0.5 mg/L (≈ 1.34 µM) | 0.06 mg/L (≈ 0.161 µM) | 4 mg/L (≈ 10.7 µM) | – | 0.5 mg/L (≈ 1.34 µM) | 0.06 mg/L (≈ 0.161 µM) | 4 mg/L (≈ 10.7 µM) | 3.2 µg·h/mL | 0.5 mg/L (≈ 1.34 µM) | 0.12 mg/L (≈ 0.321 µM) | 0.12 mg/L (≈ 0.321 µM) | CCNC[C@H]1CN(c2cc3c(cc2F)c(=O)c(C(=O)O)cn3C2CC2)[C@@H]1C | 265 mg/kg | 60.5 mg/kg | 28.4 mg/kg
